The structures appear in SMILES notation.

The subject of test [1] is DNA. In words: DNA alkylating activity in GCPII negative human PC3 cells exhibiting increased cathepsin B activity assessed as reduction in cell viability incubated for 72 hrs by MTS assay. It is filed as functional. The conditions noted are these: PC-3, 72 h. A digest of the protocol: (§1)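 Cell lines from ECACC, grown in supplier-recommended media with 10% foetal calf serum and 2 mM L-glutamine, kept at 1-9 x 10^5 cells/mL, 37 °C, 5% CO2. Seeded at 3 x 10^4 cells/100 μL and exposed in triplicate to compound at 100 μM down to 0.00001 μM (10-fold steps) for 72 h; final DMSO 1%. Stocks in DMSO made fresh each day. Doxorubicin hydrochloride (10 μM) served as the 100% inhibition value. MTS reagent added for 3 h, absorbance read at 490 nm. Three independent runs on different passages; IC50 from curve fit.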
In general terms: Tetrazolium dyes change colour on reduction, which living cells bring about.

In test [2] the test system is DNA. As to the kind of experiment: DNA alkylating activity in human NCI-H292 cells exhibiting increased cathepsin B activity and overexpressing GCPII assessed as reduction in cell viability incubated for 72 hrs by MTS assay. It is filed as functional, cell-based. The conditions noted are these: NCI-H292, 72 h. Summed up: as §1
Test [3] relates to DNA. As to the kind of experiment: DNA alkylating activity in human MCF7 cells exhibiting increased cathepsin B activity and overexpressing GCPII assessed as reduction in cell viability incubated for 72 hrs by MTS assay. The following applies: MCF7, 72 h. It is filed as functional, cell-based. A digest of the protocol: as §1
Test [4] has as its system DNA. In words: DNA alkylating activity in human A549 cells exhibiting increased cathepsin B activity and overexpressing GCPII assessed as reduction in cell viability incubated for 72 hrs by MTS assay. It is filed as functional, cell-based. The following applies: A549, 72 h. Summed up: as §1
Test [5] deals with DNA. As to the kind of experiment: DNA alkylating activity in human LNCAP cells exhibiting increased cathepsin B activity and overexpressing GCPII assessed as reduction in cell viability incubated with GCPII binder 2-PMPA for 1 hr followed by incubation with compound for 48 hrs by MTS assay. It is filed as functional, cell-based. A digest of the protocol: (§2)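 Pre-treatment of cells (3 x 10^4/100 μL) with 10 μM 2-PMPA for 1 h. Compound in DMSO was then added in triplicate at 100 μM to 0.0001 μM (10-fold steps), 48 h at 37 °C, 5% CO2; final DMSO 1%. Doxorubicin hydrochloride defined 100% inhibition. MTS reagent for 3 h, absorbance at 490 nm. Three independent runs on different passages.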

The test system of test [6] is DNA. In words: DNA alkylating activity in human LNCAP cells exhibiting increased cathepsin B activity and overexpressing GCPII assessed as reduction in cell viability incubated for 72 hrs by MTS assay. It is filed as functional, cell-based. A digest of the protocol:
as §1

Test [7] deals with DNA. In words: DNA alkylating activity in human SK-MEL-28 cells exhibiting increased cathepsin B activity and overexpressing GCPII assessed as reduction in cell viability incubated for 72 hrs by MTS assay. It is filed as functional, cell-based. The conditions noted are these: SK-MEL-28, 72 h. A digest of the protocol: as §1
Test [8] has as its system DNA. In words: DNA alkylating activity in GCPII negative human PC3 cells exhibiting increased cathepsin B activity assessed as reduction in cell viability incubated with GCPII binder 2-PMPA for 1 hr followed by incubation with compound for 48 hrs by MTS assay. It is filed as functional. The following applies: PC-3. Summed up: as §2
For test [9], the system named is DNA. As to the kind of experiment: DNA alkylating activity in human GCPII negative 16HBE14o cells deficient of cathepsin B activity assessed as reduction in cell viability incubated for 72 hrs by MTS assay. It is filed as functional. Summed up: as §1
Test [10] deals with DNA. As to the kind of experiment: DNA alkylating activity in human SKBR3 cells exhibiting increased cathepsin B activity and reduced GCPII expression assessed as reduction in cell viability incubated for 72 hrs by MTS assay. It is filed as functional, cell-based. The conditions noted are these: SK-BR-3, 72 h. Summed up:
as §1

By IC50 is commonly meant the point on the concentration scale where inhibition reaches its midpoint. With `NC(=O)c1cc2c3c(cc(O)c2[nH]1)N(C(=O)c1ccc(N)cc1)CC3CCl` (stereo not given), the concentration for half-maximal inhibition (IC50) with DNA [1] is 4.7 nM; in the test on DNA [2], 7.3 nM; in the test with DNA [3], 181 nM; in the test on DNA [4] it was 36.6 nM; in the test with DNA [5] it was 25.5 nM; in the test on DNA [6] it was 15.7 nM. Further, the 50% inhibitory concentration (IC50) is 22.5 nM with DNA [7], 6.1 nM in the test on DNA [8], 85.4 nM in the test with DNA [9] and 2.3 nM in the test on DNA [10].

These data come from ChEMBL document CHEMBL4373672, “A small molecule drug conjugate (SMDC) of DUPA and a duocarmycin built on the solid phase” (Medchemcomm, 2019).
